A word on the IC50: it is the concentration at which inhibition is half-maximal.

Test [1] in a line: In vitro inhibition of [3H]DASP transport through rat cerebrocortical membranes with 100 uM TBOA; Phase 1. It is filed as functional, cell membranes, Membrane. The gist of the method: (§1)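 [3H]D-aspartate (24 Ci/mmol) transport into rat cerebrocortical plasma membrane vesicles in HEPES-buffered saline A, pH 7.5, at 30 °C, with 100 µM DL-TBOA present. An IC50 was taken for each phase of the dose–response curve. Duplicates in 2–6 experiments, mean ± SD.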

A short description of test [2]: In vitro inhibition of [3H]DASP transport through rat cerebrocortical membranes with 100 uM TBOA; Phase 2. It is filed as functional, cell membranes, Membrane. The gist of the method:
as §1

Test [3] can be described thus: In vitro inhibition of [3H]DASP transport through rat cerebrocortical membranes without TBOA; Control. In kind it is functional, cell membranes, Membrane. The gist of the method: (§2)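 Rat cerebrocortical native plasma membrane vesicle fraction, final pellet in buffer A (145 mM NaCl, 5 mM KCl, 1 mM CaCl2, 1 mM MgCl2, 10 mM glucose, 0.1 mM aminooxyacetate, 2 mM NaHCO3, 20 mM HEPES, pH 7.5). Specific [3H]D-aspartate (24 Ci/mmol) transport measured at 30 °C. Duplicates in 2–6 experiments. IC50 given as mean ± SD.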

A short description of test [4]: In vitro inhibition of [3H]DASP transport through rat cerebrocortical membranes. In kind it is functional, cell membranes, Membrane. The method, boiled down: as §2
Test [5] deals with T1, GABA transporter (Rattus norvegicus, UniProt P31647+P23978+P31646+P48056). The test is described as follows: In vitro inhibitory activity against [3H]GABA transport in rat cerebrocortical membranes. It is filed as cell membranes. The gist of the method: (§3)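 Specific [3H]GABA (61 Ci/mmol) transport was measured at 30 °C in a native plasma membrane vesicle fraction from rat cerebral cortex. Vesicles were suspended in buffer A (Na+/K+/Ca2+/Mg2+ saline, 10 mM glucose, 0.1 mM aminooxyacetate, 20 mM HEPES, pH 7.5). Duplicates in 2–6 experiments. IC50 given as mean ± SD.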

Test [6] deals with T1, GABA transporter. The test is described as follows: In vitro inhibitory activity against [3H]GABA transport in rat cerebrocortical membranes in the absence of NNC-711; Control. In kind it is cell membranes. The gist of the method: as §3
Test [7] deals with T1, GABA transporter. Nature of the test: In vitro inhibitory activity against [3H]-GABA transport in rat cerebrocortical membranes in the presence of NNC-711 (100 uM); Phase 1. In kind it is cell membranes. The gist of the method:
(§4)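 [3H]GABA (61 Ci/mmol) uptake by rat cerebrocortical membrane vesicles in buffer A, pH 7.5, at 30 °C, with 100 µM NNC-711 present. An IC50 was derived for each phase of the dose–response curve. Duplicates in 2–6 experiments, mean ± SD.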

Test [8] concerns the target T1, GABA transporter. Nature of the test: In vitro inhibitory activity against [3H]GABA transport in rat cerebrocortical membranes in the presence of NNC-711 (100 uM); Phase 2. It is filed as cell membranes. The gist of the method:
as §4

Regarding `COC(=O)/C=C(/c1ccccc1)C(C)N(C)CC(=O)OC.N[C@H](C(=O)O)[C@H](OCc1ccccc1)C(=O)O` (configuration not stated), the results for the concentration for half-maximal inhibition (IC50) in test [1], in test [2] and in test [3] were 11 nM, 1020 µM and 1100 µM, respectively.
As to `CCOC(=O)/C=C(\c1ccccc1)C(C)N(C)CC(=O)OCC` (configuration not stated), the concentration for half-maximal inhibition (IC50) in test [4] was above 1 mM; in test [5], >> 1000 uM.
On to `COC(=O)/C=C(\c1ccccc1)C(C)N(C)CC(=O)OC` (configuration not stated), for which the IC50 in test [4] is above 1 mM; in test [5] it was >> 1000 uM.
On to `CCOC(=O)C1=C(c2ccccc2)C(C)N(C)CC1C(=O)OCC` (configuration not stated), for which the IC50 in test [4] is above 1 mM; in test [5] it was >> 1000 uM.
`CCOC(=O)[C@H]1[C@H](C(=O)O)CN(C)C(C)[C@]1(O)c1ccccc1` (some centres not stated): the IC50 in test [4] is above 1 mM; in test [5], >> 1000 uM.
With `CCOC(=O)/C=C(/c1ccccc1)C(C)N(C)CC(=O)OCC.N[C@H](C(=O)O)[C@H](OCc1ccccc1)C(=O)O` (configuration not stated), the IC50 in test [1] stood at 34 nM; in test [2], 386 µM; in test [3], 420 µM.
Take `CCOC(=O)C1C(=O)C=C(c2ccccc2)C(C)N1C` (configuration not stated): the IC50 is 0.66 mM in test [4] and 680 µM in test [5].
For the molecule `CCOC(=O)CN(C)C(C)C(=O)c1ccccc1.Cl` (configuration not stated), the concentration for half-maximal inhibition (IC50) is above 1 mM in test [4] and >> 1000 uM in test [5].
For `CCOC(=O)/C=C(/c1ccccc1)C(C)N(C)CC(=O)OCC.Cl.O=C(O)C1=CCCN(CCON=C(c2ccccc2)c2ccccc2)C1`, the half-maximal inhibitory concentration (IC50) in test [6] is 270 µM; in test [7], 180 nM; in test [8], 380 µM.
On the same counts, the results for `COC(=O)/C=C(/c1ccccc1)C(C)N(C)CC(=O)OC.Cl.O=C(O)C1=CCCN(CCON=C(c2ccccc2)c2ccccc2)C1` are 1100 µM, 44 nM and 491 µM.
As to `CC1N(C)C[C@@H](C(=O)O)[C@H](C(=O)O)[C@@]1(O)c1ccccc1` (some centres not stated), the IC50 is above 1 mM in test [4] and >> 1000 uM in test [5].
On the same counts, the results for `CCOC(=O)[C@@H]1CN(C)C(C)[C@](O)(c2ccccc2)[C@H]1C(=O)OCC` (some centres not stated) are above 1 mM and >> 1000 uM.
The like results for `CCOC(=O)CNC(C)C(=O)c1ccccc1.Cl` (configuration not stated) were, in that order, above 1 mM and >> 1000 uM.
In the case of `CCOC(=O)/C=C(/c1ccccc1)C(C)N(C)CC(=O)OCC` (configuration not stated), the concentration for half-maximal inhibition (IC50) in test [4] came to 0.42 mM; in test [5], 270 µM.
For the molecule `CCOC(=O)C1C(=O)C=C(c2ccccc2)C(C)N1C.N[C@H](C(=O)O)[C@H](OCc1ccccc1)C(=O)O` (configuration not stated), the IC50 turned out to be 9 nM in test [1], 591 µM in test [2] and 660 µM in test [3].
Regarding `CCOC(=O)C1C(=O)C=C(c2ccccc2)C(C)N1C.Cl.O=C(O)C1=CCCN(CCON=C(c2ccccc2)c2ccccc2)C1`, the concentration for half-maximal inhibition (IC50) came to 680 µM in test [6], 3.7 nM in test [7] and 360 µM in test [8].
On to `COC(=O)/C=C(/c1ccccc1)C(C)N(C)CC(=O)OC` (configuration not stated), for which the figures for the IC50 in test [4] and in test [5] were 1.1 mM and 1100 µM, respectively.
Consider `COC(=O)CN(C)C(C)C(=O)c1ccccc1.Cl` (configuration not stated), for which the IC50 in test [4] is above 1 mM; in test [5] it was >> 1000 uM.
